Laboratory results published in ChEMBL document CHEMBL1148866, “Design and synthesis of beta-methoxyacrylate analogues via click chemistry and biological evaluations” (2007).
In brackets after ≈: the same amount, converted by molar mass.

Key:
Assay type in all cases: functional
Fusarium oxysporum = assay: Antifungal activity against Fusarium oxysporum
In short: (§1)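 MIC determined in 96-well plates. 1-mm diameter mycelial pieces were incubated in Czapek Dox minimal medium across a range of compound concentrations, and the MIC was read from mycelial growth.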

[1] = test system: Simplicillium lamellicola; assay: Antifungal activity against Verticillium lamellicola; in short: as §1
Radish = assay: Effect on growth of Raphanus sativus assessed as length of hypocotyl at 50 ug/mL by seed germination assay
Alternaria brassicicola = assay: Antifungal activity against Alternaria brassicola; in short: as §1
Aspergillus flavus = assay: Antifungal activity against Aspergillus flavus; in short: as §1
Alternaria brassicae = assay: Antifungal activity against Alternaria brassicae; in short: as §1

MIC (Fusarium oxysporum) [µg/mL] | MIC [1] [µg/mL] | MIC (Alternaria brassicicola) [µg/mL] | MIC (Aspergillus flavus) [µg/mL] | MIC (Alternaria brassicae) [µg/mL] | SMILES | Activity (Radish) [mm]
1000 (≈ 2610 µM) | 1500 (≈ 3910 µM) | 1000 (≈ 2610 µM) | > 1500 | 1000 (≈ 2610 µM) | CO/C=C(/C(=O)OC)c1cc(Cl)ccc1Cn1cc(-c2ccccc2)nn1 | 18.8
4 (≈ 22.2 µM) | 4 (≈ 22.2 µM) | 4 (≈ 22.2 µM) | 4 (≈ 22.2 µM) | 4 (≈ 22.2 µM) | C#CS(=O)(=O)c1ccc(C)cc1 | 56.2
500 (≈ 1080 µM) | 500 (≈ 1080 µM) | 500 (≈ 1080 µM) | 500 (≈ 1080 µM) | 400 (≈ 866 µM) | CO/C=C(/C(=O)OC)c1cc(Cl)ccc1Cn1cc(S(=O)(=O)c2ccc(C)cc2)nn1 | 30.7
1000 (≈ 2430 µM) | 1000 (≈ 2430 µM) | 1000 (≈ 2430 µM) | 1500 (≈ 3640 µM) | 1000 (≈ 2430 µM) | CO/C=C(/C(=O)OC)c1cc(Cl)ccc1Cn1cc(-c2ccccc2C=O)nn1 | 25
1500 (≈ 3870 µM) | 1500 (≈ 3870 µM) | 1000 (≈ 2580 µM) | > 1500 | 1000 (≈ 2580 µM) | CO/C=C(/C(=O)OC)c1cc(Cl)ccc1Cn1cc(C2=CCCCC2)nn1 | 14
– | – | – | – | – | CO/C=C(/C(=O)OC)c1ccccc1Oc1cc(Oc2ccccc2C#N)ncn1 [AZOXYSTROBIN] | 2
